Screens (PubChem BioAssay)
A selection: hits, their analogues and other compounds. The true share with any hit is near 1.6%.
C8 TRAIL sens: viability loss with TRAIL in NB7+C8 cells, primary screen, TRAIL sensitizer project, cell-based, ATPlite luminescence. inhibition (viability loss, TRAIL sensitization), % at 10 µM. 360,000 tested, 1% active;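 active = compounds causing at least 50% loss of cell viability in the single-dose screen, relative to plate controls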
FLuc inh counter: firefly luciferase enzyme inhibitors, primary screen, artefact control for luciferase-based inhibitor screens, biochemical, luminescence, ATPLite. Luciferin 4-monooxygenase (Photinus pyralis), P08659. 10 min. inhibition, % at 10 µM. 200,000 tested, 1.5% active;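 active = inhibition above about 50% when tested at 10 µM, limit read from the data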
Target sequence (P08659 whole entry, looked up): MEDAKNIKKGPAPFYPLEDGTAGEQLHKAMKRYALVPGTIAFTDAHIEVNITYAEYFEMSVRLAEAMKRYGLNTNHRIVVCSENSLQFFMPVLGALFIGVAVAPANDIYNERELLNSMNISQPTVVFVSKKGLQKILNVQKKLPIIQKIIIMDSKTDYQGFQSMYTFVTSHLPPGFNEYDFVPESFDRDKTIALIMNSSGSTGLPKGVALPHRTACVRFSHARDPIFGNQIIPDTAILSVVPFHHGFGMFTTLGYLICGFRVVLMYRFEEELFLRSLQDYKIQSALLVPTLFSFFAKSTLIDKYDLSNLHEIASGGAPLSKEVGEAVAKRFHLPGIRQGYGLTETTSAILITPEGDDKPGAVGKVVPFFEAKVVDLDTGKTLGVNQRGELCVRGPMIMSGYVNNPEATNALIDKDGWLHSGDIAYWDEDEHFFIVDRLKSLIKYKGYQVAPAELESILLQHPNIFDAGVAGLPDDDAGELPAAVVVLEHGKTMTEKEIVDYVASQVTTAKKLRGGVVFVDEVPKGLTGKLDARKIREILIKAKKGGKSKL
PPC-1+TRAIL kill: compounds killing PPC-1 cancer cells with TRAIL present, primary screen, TRAIL potentiator project, ATPLite luminescence, uHTS. PPC-1 cells + TRAIL, ATPLite viability luminescence. cell killing (% activity), % at 4 µM or 5 µM. 220,000 tested, 0.41% active. AID 1443, 2008;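 active = cell killing above 50% in the first pass at 4 µM, then a duplicate retest at 5 µM averaging 50% or more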;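 note: plate controls were cells with TRAIL plus DMSO for no effect and medium-only wells lacking cells for full effect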
FLuc stim CS: FLuc activators, initial screening, artefact control for FLuc-dependent activation tests, biochemical, ATPlite luminescence | Luciferin 4-monooxygenase (Photinus pyralis), P08659 | 200,000 tested, under 10 active | ATPlite luciferase biochemical, 10 min; 0 = ATP-free wells, 1 = DMSO control | activation factor at 10 µM;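 active = luciferase activation factor, scaled between plate controls, of at least 2 with compound at 10 µM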
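System: Luciferase/luciferin detection reagent, cell-free biochemical luciferase assay | Medium: PBS buffer for ATP | Dosing: Test compounds dosed from 2 mM stocks in 100% DMSO | Timing: 10 min at ambient temperature | Signal: Luminescence measurement of luciferase light output | Evaluation: Luciferase activation, seen as luminescence increase over controls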
* hit, by the source's call; / = no result shown.

SMILES	C8 TRAIL sens	FLuc inh counter	PPC-1+TRAIL kill	FLuc stim CS
C=C1CCc2c([nH]c3ccc(OCC(C)C)cc23)C1=O	89.3*	/	/	/
O=C(Nc1cccc(-n2cnnn2)c1)c1ccc(C(F)(F)F)cc1	49.3*	/	/	/
O=C(Nc1ccc2c(c1)CCC2)c1cc2ccccc2o1	28.8	53.9*	-6.4	0.5
O=C(N/N=C/c1sc2ccccc2c1O)c1ccccc1	53.2*	56.9*	26.8	0.4
CCOC(=O)N1CCN(c2ccc(S(=O)(=O)N3CCC(C)CC3)cc2[N+](=O)[O-])CC1	16.5	/	/	/
O=C(Nc1cccc(O)c1)c1cc(-c2ccco2)on1	0.7	75.5*	25.7	0.2
CCCCCNC(=O)C(c1ccnc2ccccc12)n1c(=O)c(-c2cc3ccccc3[nH]2)nc2ccccc21 (centres undefined)	11.5	/	/	/
CC1OC2CC(=O)OC2C2=C1C(=O)c1c(O)cccc1C2=O (centres undefined)	93.7*	/	/	/
c1csc(-c2nc3ccccc3[nH]2)c1	-1.3	24.0	26.0	0.8
O=c1c2c(nc3cc(-c4ccc(F)cc4)[nH]n13)CCCC2	53.3*	67.6*	43.4	0.3
O=C1OCCC1Sc1nnc(-c2ccc(O)cc2)o1 (centres undefined)	2.7	14.3	20.8	0.9
COc1ccccc1C(=O)Nc1nnc(-c2ccco2)s1	26.3	51.4*	24.4	0.5
CC(c1ccccc1)c1nnc(NC(=O)c2ccc3c(c2)OCO3)s1 (centres undefined)	10.3	/	11.7	/
CC1CC(C)(C)Nc2ccc(OC(=O)c3ccco3)cc21 (centres undefined)	34.1	60.4*	11.6	0.4
Cc1ccc(OCc2ccc(C(=O)NN)o2)c([N+](=O)[O-])c1	5.3	/	12.6	/
CN1CCN(c2ccc(NC(=O)c3ccco3)cc2Cl)CC1	29.5	/	/	/
O=C(OCc1ccccc1)N(CCCCN(CCCNCc1ccccc1)C(=O)OCc1ccccc1)CCCNCc1ccccc1	95.9*	/	/	/
Cc1ccc(N/C=C/C(=O)c2ccc(C)cc2)cc1	31.7	51.2*	23.6	0.5
C=CCOC(=O)c1sc(NC(=O)c2ccco2)nc1C	50.3*	57.6*	47.9	0.4
CC(=O)Nc1cc2nn(-c3ccccc3)nc2cc1Cl	42.6	55.9*	-0.6	0.4
CCc1cc(C(=O)NNC(=S)Nc2cccc(C)c2)cs1	14.4	51.2*	13.4	0.5
O=C(Nc1ccccc1-c1ccccc1)c1ccc(Cl)c([N+](=O)[O-])c1	-4.8	-8.3	94.0*	1.1
COc1ccc(S(=O)(=O)/N=C2\C=C(Nc3ccc(O)cc3)C(=O)c3ccccc32)cc1	96.3*	/	/	/
CCOc1ccc2nc(NC(=O)Nc3cccs3)sc2c1	46.1	66.9*	9.7	0.3
Cc1cccc(NC(=S)NNC(=O)c2csc(C(C)C)c2)c1	20.3	53.8*	22.6	0.5
SMILES	C8 TRAIL sens	FLuc inh counter	PPC-1+TRAIL kill	FLuc stim CS
COc1cc2oc(=O)cc(CN(Cc3ccccc3)Cc3ccccc3)c2cc1Cl	2.5	/	/	/
Clc1ccccc1OCc1nc(-c2ccccn2)no1	28.2	51.3*	15.8	0.5
CC(=O)c1cccc(NC(=O)N2CCC(NC(=O)c3ccco3)CC2)c1	-13.8	/	/	/
CC(C)COC(=O)N(C)C[C@@H]1OCc2cnnn2CCCC(=O)N([C@@H](C)CO)C[C@H]1C	-5.8	/	/	/
CC(C)(C)NC(=O)NC(=O)CSc1ccc(S(=O)(=O)N2CCCCC2)cn1	-7.2	/	/	/
COc1ccc(-c2cc(=O)oc3c(O)c(O)ccc23)cc1	1.6	/	/	/
O=C(Cn1ccc(NC(=O)OCc2ccccc2)nc1=O)NCc1ccc2c(c1)OCO2	-5.8	/	/	/
CC(C)CCn1cnc2c([nH]c3cccc(Cl)c32)c1=O	51.8*	-3.3	11.8	1
O=C(CN(c1cccc([N+](=O)[O-])c1)S(=O)(=O)c1ccccc1)NCc1cccnc1	-20.3	/	/	/
CCOC(=O)c1csc(NC(=O)c2cc3ccccc3o2)n1	25.4	/	9.7	/
CC1(C)NC(=O)N(CCC(=O)Nc2cc(C(F)(F)F)ccc2Cl)C1=O	-3.9	/	/	/
O=C(NC(=S)Nc1ncccn1)c1ccc(Cl)cc1Cl	-0.8	64.2*	6.8	0.4
CN(C(=O)c1ccco1)c1nnc(-c2ccc(F)cc2)s1	11.4	/	/	/
COc1cccc(C(=O)O/N=C2\CCS(=O)(=O)c3sccc32)c1	5.3	59.5*	0.7	0.4
Oc1ccc(/C=N/Nc2ncc(Br)cn2)c(O)c1	51.5*	17.9	17.8	0.8
COc1cc(C(=O)N2C(=O)CCC2=O)cc(OC)c1OC	10.2	/	/	/
c1c2c(cc3sc(N4CCOCC4)nc13)OCO2	20.9	56.4*	37.9	0.4
Cc1ccc(/C=N/Nc2cccc3cccnc23)c(O)c1	37.8	59.5*	-20.4	0.4
Cc1ccccc1C(=O)NNC(=O)C1CC(=O)N(c2ccc3c(c2)OCCO3)C1 (centres undefined)	2.7	/	/	/
CCN(CC)c1ccc(C=O)c(OC)c1	-2.7	-1.2	-5.4	1
Cc1nn2c(-c3ccc(F)cc3)ccnc2c1Br	-1.8	/	/	/
COc1ccccc1/C=C/C=N/n1c(-c2cc(-c3ccccc3)n[nH]2)n[nH]c1=S	58.2*	/	9.9	/
CN(C)c1cccc(/C=C(\C#N)c2ccccc2)c1	49.5*	/	6.1	/
c1ccc(N2CCN(c3nc4cc5c(cc4s3)OCO5)CC2)cc1	16.9	28.8	25.5	0.7
CCOc1ccc2nc(NC(=O)Nc3ccccc3)sc2c1	16.3	13.3	-5.3	0.9
SMILES	C8 TRAIL sens	FLuc inh counter	PPC-1+TRAIL kill	FLuc stim CS
COc1cccc(C2C(C(=O)c3cccs3)=C(O)C(=O)N2CCN2CCOCC2)c1OC (centres undefined)	-2.6	/	/	/
CC1(C)CC(=O)c2sc(NC(=O)c3ccco3)nc2C1	49.3	73.7*	32.6	0.3
Oc1ccc(/C=N/Nc2cccc3cccnc23)c(O)c1	19.3	22.8	5.7	0.8
Cc1ccc(C(=O)/C=C/Nc2ccc([N+](=O)[O-])cc2Br)cc1	30.5	38.9	27.5	0.6
Cc1ccc(Nc2nc(CSc3nnc(-c4ccc(F)cc4)n3C)cs2)cc1	34.8	83.5*	33.4	0.2
CCOC(=O)CN1N=C(/C=C/c2ccc(C)cc2)CCC1=O	-2.0	0.6	9.8	1
